Data from ChEMBL document CHEMBL3616437, “Thiazole compounds with activity against Cryptococcus gattii and Cryptococcus neoformans in vitro” (Eur J Med Chem, 2015).

Assays:
[1] = test system: Cryptococcus neoformans; experiment: Antifungal activity against Cryptococcus neoformans 96806 assessed as reduction in cell viability at 0.9 uM after 6 to 72 hrs by MTT assay; type: functional
[2] = test system: Cryptococcus neoformans; experiment: Antifungal activity against Cryptococcus neoformans ATCC 24067 assessed as reduction in cell viability at 0.9 uM after 6 to 72 hrs by MTT assay; type: functional
[3] = test system: Cryptococcus gattii species complex; experiment: Post-antifungal activity against Cryptococcus gattii L27/01 assessed as organism required time to achieve cell population of 10^4 cells/ml at 0.45 uM treated for 1 hr by MTT assay in presence of 0.11 uM amphotericin B; type: functional, Cryptococcus bacillisporus
[4] = test system: Cryptococcus neoformans; experiment: Antifungal activity against Cryptococcus neoformans LMM820 assessed as reduction in cell viability at 0.9 uM after 6 to 72 hrs by MTT assay; type: functional
[5] = test system: Cryptococcus neoformans; experiment: Antifungal activity against Cryptococcus neoformans 27JF assessed as reduction in cell viability at 0.9 uM after 6 to 72 hrs by MTT assay; type: functional
[6] = test system: Cryptococcus gattii species complex; experiment: Antifungal activity against Cryptococcus gattii L28/02 assessed as reduction in cell viability at 26 uM after 6 to 72 hrs by MTT assay; type: functional, Cryptococcus bacillisporus
Summary of the method: (§1)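 Time-kill setup: colonies from two 48 h, 35°C SDA passages were suspended in saline to 70% transmittance at 530 nm. They were then diluted to 1-5 x10^3 cells/mL in RPMI with L-glutamine buffered to pH 7.0 with 0.165 M MOPS. Plates were incubated at 35°C for 0-72 h, then MTT (5.0 mg/mL) was added for 3 h. After isopropanol, absorbance was read at 490 nm. Drug-free controls were included, results were confirmed by SDA colony counts, and assays were run in triplicate.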

[7] = test system: Cryptococcus gattii species complex; experiment: Antifungal activity against Cryptococcus gattii 547/OTTI-97-PI-10 assessed as reduction in cell viability at 26 uM after 6 to 72 hrs by MTT assay; type: functional, Cryptococcus bacillisporus; summary of the method: as §1
[8] = test system: Cryptococcus neoformans; experiment: Antifungal activity against Cryptococcus neoformans 28JF assessed as reduction in cell viability at 26 uM after 6 to 72 hrs by MTT assay; type: functional; summary of the method: as §1
[9] = test system: Cryptococcus neoformans; experiment: Antifungal activity against Cryptococcus neoformans ATCC 24067 assessed as reduction in cell viability at 26 uM after 6 to 72 hrs by MTT assay; type: functional; summary of the method: as §1
[10] = test system: Cryptococcus gattii species complex; experiment: Antifungal activity against Cryptococcus gattii 23/10993 assessed as reduction in cell viability at 26 uM after 6 to 72 hrs by MTT assay; type: functional, Cryptococcus bacillisporus; summary of the method: as §1
[11] = test system: Cryptococcus neoformans; experiment: Antifungal activity against Cryptococcus neoformans 27JF assessed as reduction in cell viability at 26 uM after 6 to 72 hrs by MTT assay; type: functional; summary of the method: as §1
[12] = test system: Cryptococcus neoformans; experiment: Antifungal activity against Cryptococcus neoformans 28JF assessed as reduction in cell viability at 0.12 uM after 6 to 72 hrs by MTT assay; type: functional
[13] = test system: Cryptococcus neoformans; experiment: Antifungal activity against Cryptococcus neoformans ATCC 62066 assessed as reduction in cell viability at 0.12 uM after 6 to 72 hrs by MTT assay; type: functional
[14] = test system: Cryptococcus neoformans; experiment: Antifungal activity against Cryptococcus neoformans F10 assessed as reduction in cell viability at 0.12 uM after 6 to 72 hrs by MTT assay; type: functional
[15] = test system: Cryptococcus gattii species complex; experiment: Antifungal activity against Cryptococcus gattii L28/02 assessed as reduction in cell viability at 0.12 uM after 6 to 72 hrs by MTT assay; type: functional, Cryptococcus bacillisporus
[16] = test system: Cryptococcus gattii species complex; experiment: Antifungal activity against Cryptococcus gattii L24/01 assessed as reduction in cell viability at 0.12 uM after 6 to 72 hrs by MTT assay; type: functional, Cryptococcus bacillisporus
[17] = test system: Cryptococcus gattii species complex; experiment: Antifungal activity against Cryptococcus gattii ICB181 assessed as reduction in cell viability at 0.12 uM after 6 to 72 hrs by MTT assay; type: functional, Cryptococcus bacillisporus
[18] = test system: Cryptococcus neoformans; experiment: Post-antifungal activity against Cryptococcus neoformans CN31 assessed as organism required time to achieve cell population of 10^4 cells/ml at 0.05 uM treated for 1 hr by MTT assay; type: functional
[19] = test system: Cryptococcus gattii species complex; experiment: Post-antifungal activity against Cryptococcus gattii L27/01 assessed as organism required time to achieve cell population of 10^4 cells/ml at 0.11 uM treated for 1 hr by MTT assay; type: functional, Cryptococcus bacillisporus
[20] = test system: Cryptococcus gattii species complex; experiment: Antifungal activity against Cryptococcus gattii ATCC 24065 assessed as reduction in cell viability at 0.12 uM after 6 to 72 hrs by MTT assay
[21] = test system: Cryptococcus neoformans; experiment: Antifungal activity against Cryptococcus neoformans LMM820 assessed as reduction in cell viability at 0.12 uM after 6 to 72 hrs by MTT assay; type: functional
[22] = test system: Cryptococcus neoformans; experiment: Antifungal activity against Cryptococcus neoformans VM-MCMMPI assessed as reduction in cell viability at 0.12 uM after 6 to 72 hrs by MTT assay; type: functional
[23] = test system: Cryptococcus gattii species complex; experiment: Antifungal activity against Cryptococcus gattii 23/10993 assessed as reduction in cell viability at 0.12 uM after 6 to 72 hrs by MTT assay; type: functional, Cryptococcus bacillisporus
[24] = test system: Cryptococcus neoformans; experiment: Antifungal activity against Cryptococcus neoformans CN31 assessed as reduction in cell viability at 1.9 uM after 6 to 72 hrs by MTT assay; type: functional
[25] = test system: Cryptococcus neoformans; experiment: Antifungal activity against Cryptococcus neoformans ATCC 24067 assessed as reduction in cell viability at 1.9 uM after 6 to 72 hrs by MTT assay; type: functional
[26] = test system: Cryptococcus neoformans; experiment: Antifungal activity against Cryptococcus neoformans ATCC 28957 assessed as reduction in cell viability at 1.9 uM after 6 to 72 hrs by MTT assay; type: functional
[27] = test system: Cryptococcus neoformans; experiment: Antifungal activity against Cryptococcus neoformans F10 assessed as reduction in cell viability at 1.9 uM after 6 to 72 hrs by MTT assay; type: functional
[28] = test system: Cryptococcus neoformans; experiment: Antifungal activity against Cryptococcus neoformans WP assessed as reduction in cell viability at 1.9 uM after 6 to 72 hrs by MTT assay; type: functional
[29] = test system: Cryptococcus neoformans; experiment: Antifungal activity against Cryptococcus neoformans LMM820 assessed as reduction in cell viability at 1.9 uM after 6 to 72 hrs by MTT assay; type: functional
[30] = test system: Cryptococcus neoformans; experiment: Antifungal activity against Cryptococcus neoformans ATCC 62066 assessed as reduction in cell viability at 1.9 uM after 6 to 72 hrs by MTT assay; type: functional
[31] = test system: Cryptococcus neoformans; experiment: Antifungal activity against Cryptococcus neoformans VM-MCMMPI assessed as reduction in cell viability at 1.9 uM after 6 to 72 hrs by MTT assay; type: functional
[32] = test system: Cryptococcus neoformans; experiment: Antifungal activity against Cryptococcus neoformans 5396 assessed as reduction in cell viability at 1.9 uM after 6 to 72 hrs by MTT assay; type: functional

`COc1ccc(-c2csc(N/N=C(\C)CCO)n2)cc1` was tested, and the Activity [1] was 90%, the Activity [2] was 90% and the Time [3] was 2.15 h. The Activity [4] was 90% and the Activity [5] was 90%.
With `OC(Cn1cncn1)(Cn1cncn1)c1ccc(F)cc1F` [FLUCONAZOLE] the Activity [6] was 80%, the Activity [7] was 80% and the Activity [8] was 80%. It also gave an Activity [9] of 80%, an Activity [10] of 80% and an Activity [11] of 80%.
For `C[C@@H]1[C@H](O)[C@@H](C)/C=C/C=C/C=C/C=C/C=C/C=C/C=C/[C@H](O[C@@H]2O[C@H](C)[C@@H](O)[C@H](N)[C@@H]2O)C[C@@H]2O[C@](O)(C[C@@H](O)C[C@@H](O)[C@H](O)CC[C@@H](O)C[C@@H](O)CC(=O)O[C@H]1C)C[C@H](O)[C@H]2C(=O)O` [AMPHOTERICIN B], the Activity [12] was 90%, the Activity [13] was 90% and the Activity [14] was 90%. The Activity [15] was 90%, the Activity [16] was 90% and the Activity [17] was 90%. For the same compound, the Time [18] was 2.75 h, the Time [19] was 2.65 h and the Activity [20] was 90%. The Activity [21] was 90%, the Activity [22] was 90% and the Activity [23] was 90%.
With `C(=N\Nc1nc(-c2ccccc2)cs1)/C1CCCCC1` the Activity [24] was 90%, the Activity [25] was 90% and the Activity [26] was 90%. The Activity [27] was 90%, the Activity [28] was 90% and the Activity [29] was 90%. For the same compound, the Activity [30] was 90%, the Activity [31] was 90% and the Activity [32] was 90%.
